Reference: ChEMBL document CHEMBL1157352, “Potent, Plasmodium-selective farnesyltransferase inhibitors that arrest the growth of malaria parasites: structure-activity relationships of ethylenediamine-analogue scaffolds and homology model validation” (J Med Chem, 2008)

Legend:
Plasmodium falciparum [1] = assay: Inhibition of Plasmodium falciparum PFT at 5 nM
[2] = Selectivity for Plasmodium falciparum PFT over rat PFT
Plasmodium falciparum [3] = assay: Inhibition of Plasmodium falciparum PFT at 50 nM
[4] = Inhibition of rat PFT by scintillation proximity assay
[5] = Inhibition of Plasmodium falciparum PFT
Plasmodium falciparum [6] = assay: Antimalarial activity in Plasmodium falciparum K1 infected erythrocytes by [3H]hypoxanthine uptake; assay type: functional; conditions: K1, 72 h, read-out: ED50 (the source's name)
In short: (§1)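 Parasites kept per Trager–Jensen in RPMI-1640 with 2 mM L-glutamine, 25 mM HEPES, 33 mM NaHCO3, gentamicin, 20% heat-inactivated human A+ plasma. Compound in DMSO added to culture at 0.5% parasitemia and hematocrit; 37 °C, 5% CO2/5% O2/90% N2, 48 h. [8-3H]hypoxanthine (0.3 µCi) added for a further 24 h, then harvested and scintillation-counted. Uninfected-RBC background subtracted; DMSO vehicle taken as 100% growth. ED50 by linear regression.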

Plasmodium falciparum [7] = assay: Antimalarial activity in Plasmodium falciparum 3D7 infected erythrocytes as [3H]hypoxanthine uptake; assay type: functional; conditions: 3D7, 72 h, read-out: ED50 (the source's name); in short: as §1

| SMILES | inhibition (Plasmodium falciparum [1]) [%] | Selectivity ratio [2] | inhibition (Plasmodium falciparum [3]) [%] | IC50 [4] [nM] | IC50 [5] [nM] | EC50 (Plasmodium falciparum [6]) [nM] | EC50 (Plasmodium falciparum [7]) [nM] |
| --- | --- | --- | --- | --- | --- | --- | --- |
| Cn1cnc(S(=O)(=O)N(CCN(Cc2cncn2C)c2ccc(C#N)cc2)CC2CCN(C(=O)OC(C)(C)C)CC2)c1 | 81 | 117 | 96 | 140 |  |  |  |
| Cn1cnc(S(=O)(=O)N(CCCN(Cc2cncn2C)c2ccc(C#N)cc2)CC2CCN(C(=O)OC(C)(C)C)CC2)c1 | 73 |  | 94 |  | 1 |  |  |
| Cn1cnc(S(=O)(=O)N(Cc2ccccc2)[C@H]2CC[C@@H](N(Cc3cncn3C)c3ccc(C#N)cc3)CC2)c1 |  |  | 23 |  |  | 2750 |  |
| Cn1cnc(S(=O)(=O)N(CCCN(Cc2cncn2C)c2ccc(C#N)cc2)Cc2ccccc2)c1 | 16 |  | 71 |  |  | 2650 |  |
| Cn1cnc(S(=O)(=O)N(CCN(Cc2cncn2C)c2ccc(C#N)cc2)Cc2ccsc2)c1 | 91 |  | 100 |  |  | 240 | 150 |
| Cn1cnc(S(=O)(=O)N(Cc2ccsc2)CC(C)(C)N(Cc2cncn2C)c2ccc(C#N)cc2)c1 |  |  | 70 |  |  |  | 2450 |
| Cn1cnc(S(=O)(=O)N(CC2CCN(C(=O)OC(C)(C)C)CC2)[C@H]2CC[C@H](N(Cc3cncn3C)c3ccc(C#N)cc3)CC2)c1 |  |  | 0 |  |  | 1200 |  |
| Cn1cnc(S(=O)(=O)N(CC2CCN(C(=O)OC(C)(C)C)CC2)[C@H]2CC[C@@H](N(Cc3cncn3C)c3ccc(C#N)cc3)CC2)c1 |  |  | 0 |  |  | 650 |  |
| Cn1cnc(S(=O)(=O)N(CC2CCN(C(=O)OC(C)(C)C)CC2)CC(C)(C)N(Cc2cncn2C)c2ccc(C#N)cc2)c1 |  | 136 | 87 | 150 | 1.1 |  |  |
| Cc1ccccc1CN(CC(C)(C)N(Cc1cncn1C)c1ccc(C#N)cc1)S(=O)(=O)c1cn(C)cn1 | 91 |  | 98 |  |  |  |  |
| Cc1ccccc1CN(CCCN(Cc1cncn1C)c1ccc(C#N)cc1)S(=O)(=O)c1cn(C)cn1 | 24 |  | 76 |  |  |  |  |
| Cc1ccccc1CN(CCN(Cc1cncn1C)c1ccc(C#N)cc1)S(=O)(=O)c1cn(C)cn1 | 95 |  | 99 |  |  |  |  |
| Cn1cnc(S(=O)(=O)N(CC2CCN(c3ncccn3)CC2)CC(C)(C)N(Cc2cncn2C)c2ccc(C#N)cc2)c1 | 93 |  | 100 |  |  |  |  |
| Cn1cnc(S(=O)(=O)N(CCCN(Cc2cncn2C)c2ccc(C#N)cc2)CC2CCN(c3ncccn3)CC2)c1 | 62 |  | 93 |  |  |  |  |
| Cn1cnc(S(=O)(=O)N(CCCN(Cc2cncn2C)c2ccc(C#N)cc2)Cc2ccsc2)c1 | 18 |  | 73 |  |  |  |  |
| Cn1cnc(S(=O)(=O)N(CCN(Cc2cncn2C)c2ccc(C#N)cc2)CC2CCN(c3ncccn3)CC2)c1 | 74 |  | 96 |  |  |  |  |
| Cn1cnc(S(=O)(=O)N(CCN(Cc2cncn2C)c2ccc(C#N)cc2)Cc2ccccc2)c1 | 86 |  | 98 |  |  |  |  |
| Cn1cnc(S(=O)(=O)N(Cc2ccccc2)CC(C)(C)N(Cc2cncn2C)c2ccc(C#N)cc2)c1 | 88 |  | 100 |  |  |  |  |
| Cn1cnc(S(=O)(=O)N(Cc2ccccc2)[C@H]2CC[C@H](N(Cc3cncn3C)c3ccc(C#N)cc3)CC2)c1 |  |  | 73 |  |  |  |  |
| Cn1cnc(S(=O)(=O)N(CC2CCN(C(=O)OC(C)(C)C)CC2)[C@@H]2CCC[C@@H]2N(Cc2cncn2C)c2ccc(C#N)cc2)c1 (racemic) | 3 | > 2.9 | 2 | > 1000 | 350 | 1250 |  |

| SMILES | inhibition (Plasmodium falciparum [1]) [%] | Selectivity ratio [2] | inhibition (Plasmodium falciparum [3]) [%] | IC50 [4] [nM] | IC50 [5] [nM] | EC50 (Plasmodium falciparum [6]) [nM] | EC50 (Plasmodium falciparum [7]) [nM] |
| --- | --- | --- | --- | --- | --- | --- | --- |
| Cn1cnc(S(=O)(=O)N(CC2CCN(c3ncccn3)CC2)[C@@H]2CCC[C@@H]2N(Cc2cncn2C)c2ccc(C#N)cc2)c1 (racemic) | 10 |  | 0 |  |  | 2500 | 3000 |
| Cn1cnc(S(=O)(=O)N(Cc2ccsc2)[C@H]2CCC[C@@H]2N(Cc2cncn2C)c2ccc(C#N)cc2)c1 (racemic) | 11 |  | 57 |  |  | 2700 | 2700 |
| Cc1ccccc1CN([C@@H]1CC[C@@H](N(Cc2cncn2C)c2ccc(C#N)cc2)C1)S(=O)(=O)c1cn(C)cn1 (racemic) |  |  | 33 |  |  | 2200 | 2400 |
| Cc1ccccc1CN([C@@H]1CCC[C@@H]1N(Cc1cncn1C)c1ccc(C#N)cc1)S(=O)(=O)c1cn(C)cn1 (racemic) | 16 |  | 17 |  |  | 2800 | 2800 |
| Cn1cnc(S(=O)(=O)N(Cc2ccsc2)[C@@H]2CCC[C@@H]2N(Cc2cncn2C)c2ccc(C#N)cc2)c1 (racemic) | 0 |  | 9 |  |  | 4200 | > 5000 |
| Cc1ccccc1CN([C@H]1CC[C@@H](N(Cc2cncn2C)c2ccc(C#N)cc2)C1)S(=O)(=O)c1cn(C)cn1 (racemic) |  |  | 24 |  |  | 2600 | 2400 |
| Cn1cnc(S(=O)(=O)N(CC2CCN(c3ncccn3)CC2)[C@H]2CC[C@@H](N(Cc3cncn3C)c3ccc(C#N)cc3)C2)c1 (racemic) |  |  | 6 |  |  | 720 | 600 |
| Cc1ccccc1CN([C@H]1CCC[C@@H]1N(Cc1cncn1C)c1ccc(C#N)cc1)S(=O)(=O)c1cn(C)cn1 (racemic) | 12 |  | 35 |  |  | 3200 | 3000 |
| Cn1cnc(S(=O)(=O)N(CC2CCN(C(=O)OC(C)(C)C)CC2)[C@H]2CC[C@@H](N(Cc3cncn3C)c3ccc(C#N)cc3)C2)c1 (racemic) | 33 |  | 83 |  |  | 125 | 300 |
| Cn1cnc(S(=O)(=O)N(CC2CCN(c3ncccn3)CC2)[C@@H]2CC[C@@H](N(Cc3cncn3C)c3ccc(C#N)cc3)C2)c1 (racemic) |  |  | 38 |  |  | 1500 | 2600 |
| Cn1cnc(S(=O)(=O)N(CC2CCN(c3ncccn3)CC2)[C@H]2CCC[C@@H]2N(Cc2cncn2C)c2ccc(C#N)cc2)c1 (racemic) | 12 |  | 28 |  |  | 750 | 2600 |
| Cn1cnc(S(=O)(=O)N(Cc2ccccc2)[C@@H]2CC[C@@H](N(Cc3cncn3C)c3ccc(C#N)cc3)C2)c1 (racemic) | 65 |  | 93 |  |  | 145 | 340 |
| Cn1cnc(S(=O)(=O)N(Cc2ccccc2)[C@H]2CCC[C@@H]2N(Cc2cncn2C)c2ccc(C#N)cc2)c1 (racemic) | 20 |  | 42 |  |  | 2350 | 3100 |
| Cn1cnc(S(=O)(=O)N(Cc2ccccc2)[C@H]2CC[C@@H](N(Cc3cncn3C)c3ccc(C#N)cc3)C2)c1 (racemic) | 4 |  | 40 |  |  |  | 700 |
| Cn1cnc(S(=O)(=O)N(CC2CCN(C(=O)OC(C)(C)C)CC2)[C@H]2CCC[C@@H]2N(Cc2cncn2C)c2ccc(C#N)cc2)c1 (racemic) | 41 | > 100 | 82 | > 1000 | 10 |  | 2650 |
| Cn1cnc(S(=O)(=O)N(Cc2ccccc2)[C@@H]2CCC[C@@H]2N(Cc2cncn2C)c2ccc(C#N)cc2)c1 (racemic) | 0 |  | 0 |  |  |  | > 5000 |
| Cn1cnc(S(=O)(=O)N(CC2CCN(C(=O)OC(C)(C)C)CC2)[C@@H]2CC[C@@H](N(Cc3cncn3C)c3ccc(C#N)cc3)C2)c1 (racemic) | 86 |  | 97 |  | 3.1 |  | 310 |
| Cn1cnc(S(=O)(=O)N(Cc2ccsc2)[C@@H]2CC[C@@H](N(Cc3cncn3C)c3ccc(C#N)cc3)C2)c1 (racemic) |  |  | 56 |  |  | 1200 | 1500 |
| Cn1cnc(S(=O)(=O)N(Cc2ccsc2)[C@H]2CC[C@@H](N(Cc3cncn3C)c3ccc(C#N)cc3)C2)c1 (racemic) |  |  | 15 |  |  | 2500 | 2400 |
